Source: paper PMC7090343 (Heliyon, 2020)
Values after ≈ are worked out from the molar mass of the structure shown. Where two headings read alike, the source gives them in different places. Marks after values point to notes of the source that are not given here.

Assays:
[1] = tested on: human tyrosinase; conditions: ref An et al., 2010, cited from earlier work
[2] = In vitro antioxidation activity; conditions: DPPH assay, mean of three replicates; for EC50 (antioxidation activity), crude and partitioned extracts: Table 1 experiment
In short: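 Five concentrations of test compound or extract were prepared in DMSO. Each was mixed with 0.15 mM DPPH in methanol and held at 25 °C for 30 min, then A517 was read. Ascorbic acid served as reference standard. Antioxidation (%) = [(A control − A sample)/A control] × 100. EC50 came from linear and nonlinear regression of % activity against concentration. Triplicates were used.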

## O=C(O)/C=C/c1ccc(O)cc1 [p-coumaric acid]
[1]; for L-DOPA
  Type of inhibition of human tyrosinase: competitive
[1]; for tyrosine
  Type of inhibition of human tyrosinase: mixed type

## O=C1O[C@H]([C@@H](O)CO)C(O)=C1O [Ascorbic acid, ascorbic acid]
[2]
  EC50 (antioxidation activity), crude and partitioned extracts: 89.82^a μg/mL
[2]; listed as ascorbic acid
  EC50 (antioxidation activity), crude and partitioned extracts: 89.8 µg/mL (≈ 510 µM)
[2]; nonlinear regression, Table 4 experiment
  EC50 value of pooled fractions after SG60CC: 71.5^a μg/mL
